{"source": "paper PMC9669183", "about": "(British journal of pharmacology, 2022)", "key": {"[1]": {"biological_target": "α4β2δ GABAA receptor (Homo sapiens, UniProt O14764+P47870+P48169)", "sequence (P48169 36-554)": "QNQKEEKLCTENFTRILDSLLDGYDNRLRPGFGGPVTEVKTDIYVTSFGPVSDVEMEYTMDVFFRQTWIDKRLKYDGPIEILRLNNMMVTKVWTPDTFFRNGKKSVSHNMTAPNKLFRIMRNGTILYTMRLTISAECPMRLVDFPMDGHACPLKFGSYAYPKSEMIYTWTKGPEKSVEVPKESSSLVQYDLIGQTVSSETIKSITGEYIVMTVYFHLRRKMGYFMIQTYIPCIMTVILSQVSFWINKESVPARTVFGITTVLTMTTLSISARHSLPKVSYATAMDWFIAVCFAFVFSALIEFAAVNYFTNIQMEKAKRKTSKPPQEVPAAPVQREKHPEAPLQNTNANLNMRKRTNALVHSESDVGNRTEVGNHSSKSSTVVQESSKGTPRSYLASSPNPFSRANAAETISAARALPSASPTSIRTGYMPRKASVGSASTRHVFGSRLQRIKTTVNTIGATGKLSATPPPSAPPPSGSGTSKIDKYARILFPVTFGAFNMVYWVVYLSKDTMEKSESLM", "sequence (P47870 25-512 limits assumed)": "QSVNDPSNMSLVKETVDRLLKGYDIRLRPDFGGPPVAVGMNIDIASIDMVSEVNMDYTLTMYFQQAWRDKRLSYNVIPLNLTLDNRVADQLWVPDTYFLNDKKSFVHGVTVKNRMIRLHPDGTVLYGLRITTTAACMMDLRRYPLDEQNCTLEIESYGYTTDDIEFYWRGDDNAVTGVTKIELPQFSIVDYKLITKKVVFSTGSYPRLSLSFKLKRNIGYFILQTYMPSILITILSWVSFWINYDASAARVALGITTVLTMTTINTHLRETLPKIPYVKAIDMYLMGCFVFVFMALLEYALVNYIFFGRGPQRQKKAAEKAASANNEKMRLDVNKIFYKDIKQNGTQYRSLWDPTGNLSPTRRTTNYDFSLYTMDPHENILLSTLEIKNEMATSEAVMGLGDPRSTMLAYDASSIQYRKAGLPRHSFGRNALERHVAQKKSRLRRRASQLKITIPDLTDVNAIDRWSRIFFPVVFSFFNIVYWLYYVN", "sequence (O14764 25-452)": "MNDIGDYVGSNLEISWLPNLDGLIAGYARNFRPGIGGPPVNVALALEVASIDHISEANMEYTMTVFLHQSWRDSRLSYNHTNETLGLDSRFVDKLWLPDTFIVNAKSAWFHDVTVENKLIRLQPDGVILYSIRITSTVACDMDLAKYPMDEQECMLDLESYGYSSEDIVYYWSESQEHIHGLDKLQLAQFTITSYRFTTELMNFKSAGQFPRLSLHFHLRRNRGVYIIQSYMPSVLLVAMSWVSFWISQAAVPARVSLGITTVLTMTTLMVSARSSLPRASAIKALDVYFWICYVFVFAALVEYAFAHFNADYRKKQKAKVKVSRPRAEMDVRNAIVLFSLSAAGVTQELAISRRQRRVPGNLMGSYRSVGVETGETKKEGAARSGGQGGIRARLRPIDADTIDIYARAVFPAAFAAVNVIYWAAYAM", "test": "Effect on α4β2δ receptor during long drug applications, oocytes", "format": "cell-based", "in_short": "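Human α4β2δ GABAA receptors were expressed in Xenopus laevis oocytes by injecting 3.5-6 ng total cRNA per oocyte. Oocytes were held 1-2 days in ND96 (pH 7.4) with Na pyruvate and antibiotics. Currents were recorded by two-electrode voltage clamp.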"}, "[2]": {"biological_target": "T1, α1β2γ2L GABAAR (Rattus norvegicus, UniProt P18508+P62813+P63138, INS375LLRMFSFK)", "test": "Drug combination", "format": "cell-based"}, "[3]": {"biological_target": "α1(L232C)β2γ2L GABAAR (Rattus norvegicus, UniProt P18508+P62813+P63138, INS375LLRMFSFK/L258C)", "test": "Potentiation of low GABA response, mutant receptor in oocytes", "format": "cell-based", "conditions": "50 μM; low GABA PA<0.10; mean±SEM"}, "[4]": {"biological_target": "α1(M236C)β2γ2L GABAAR (Rattus norvegicus, UniProt P18508+P62813+P63138, INS375LLRMFSFK/M262C)", "test": "Potentiation of low GABA response, mutant receptor in oocytes", "format": "cell-based", "conditions": "50 μM; low GABA PA<0.10; mean±SEM"}, "[5]": {"system": "binary αβ GABAA receptors (α1β2, α1β3)", "test": "Potentiation of binary αβ receptors compared with ternary αβγ, oocytes", "format": "cell-based"}, "[6]": {"biological_target": "α1β2γ2L(L246C) GABAAR (Rattus norvegicus, UniProt P18508+P62813+P63138, INS375LLRMFSFK/L284C)", "test": "Potentiation of low GABA response, mutant receptor in oocytes", "format": "cell-based", "conditions": "50 μM; low GABA PA<0.10; mean±SEM"}, "[7]": {"biological_target": "T1, α1β2γ2L GABAAR", "test": "Modulation of steady-state response to saturating GABA, Xenopus oocytes", "format": "cell-based", "conditions": "50 μM α7-PAM; 1 mM GABA"}, "[8]": {"biological_target": "α1(A291W)β2γ2L GABAAR (Rattus norvegicus, UniProt P18508+P62813+P63138, A317W/INS375LLRMFSFK)", "test": "Potentiation of low GABA response, mutant receptor in oocytes", "format": "cell-based", "conditions": "50 μM; low GABA PA<0.10; mean±SEM"}, "[9]": {"biological_target": "T2, α1β3γ2L GABAAR (Homo sapiens, UniProt P14867+P18507+P28472)", "format": "binding"}, "[10]": {"biological_target": "α1β2γ2L(S280C) GABAAR (Rattus norvegicus, UniProt P18508+P62813+P63138, INS375LLRMFSFK/S318C)", "test": "Potentiation of low GABA response, mutant receptor in oocytes", "format": "cell-based", "conditions": "50 μM; low GABA PA<0.10; mean±SEM"}, "[11]": {"biological_target": "α1(Q241L)β2γ2L GABAAR (Rattus norvegicus, UniProt P18508+P62813+P63138, INS375LLRMFSFK/Q268L)", "test": "Potentiation of low GABA response, mutant receptor in oocytes", "format": "cell-based", "conditions": "50 μM; low GABA PA<0.10; mean±SEM"}, "[12]": {"biological_target": "α1β2(M286W)γ2L GABAAR (Rattus norvegicus, UniProt P18508+P62813+P63138, INS375LLRMFSFK/M310W)", "test": "Potentiation of low GABA response, mutant receptor in oocytes", "format": "cell-based", "conditions": "50 μM; low GABA PA<0.10; mean±SEM"}, "[13]": {"biological_target": "T2, α1β3γ2L GABAAR", "test": "Potentiation of low GABA response, oocytes", "format": "cell-based", "conditions": "50 μM; low GABA PA<0.10; mean±SEM"}, "[14]": {"biological_target": "α1β3(L231C)γ2L GABAAR (Homo sapiens, UniProt P14867+P18507+P28472, L256C)", "test": "Potentiation of low GABA response, mutant receptor in oocytes", "format": "cell-based", "conditions": "50 μM; low GABA PA<0.10; mean±SEM"}, "[15]": {"system": "α4β2 nicotinic receptor", "conditions": "at high μM concentrations; ref Arias et al., 2011; Timmermann et al., 2007; cited from earlier work"}, "[16]": {"biological_target": "α1β2γ2L(I242C) GABAAR (Rattus norvegicus, UniProt P18508+P62813+P63138, I280C/INS375LLRMFSFK)", "test": "Potentiation of low GABA response, mutant receptor in oocytes", "format": "cell-based", "conditions": "50 μM; low GABA PA<0.10; mean±SEM"}, "[17]": {"biological_target": "T1, α1β2γ2L GABAAR", "format": "cell-based"}, "[18]": {"biological_target": "α1β2(N265M)γ2L GABAAR (Rattus norvegicus, UniProt P18508+P62813+P63138, INS375LLRMFSFK/N289M)", "test": "Potentiation of low GABA response, mutant receptor in oocytes", "format": "cell-based", "conditions": "50 μM; low GABA PA<0.10; mean±SEM"}, "[19]": {"biological_target": "T1, α1β2γ2L GABAAR", "test": "Potentiation of receptors activated by allosteric agonists", "format": "cell-based"}, "[20]": {"biological_target": "T1, α1β2γ2L GABAAR", "test": "Direct activation, two-electrode voltage clamp in Xenopus oocytes", "format": "cell-based", "conditions": "50 μM α7-PAM; n=5 oocytes/drug; mean±SEM"}, "[21]": {"biological_target": "α1β3(M227C)γ2L GABAAR (Homo sapiens, UniProt P14867+P18507+P28472, M252C)", "test": "Potentiation of low GABA response, mutant receptor in oocytes", "format": "cell-based", "conditions": "50 μM; low GABA PA<0.10; mean±SEM"}, "[22]": {"system": "α3β4 nicotinic receptor", "conditions": "at high μM concentrations; ref Arias et al., 2011; Timmermann et al., 2007; cited from earlier work"}}, "note": "Where two headings read alike, the source gives them in different places."}
{"compound": "O=C(Nc1cc(Cl)ccc1O)Nc1cc(C(F)(F)F)ccc1Cl", "note": "[NS-1738, N-(5-Cl-2-hydroxyphenyl)-N’-[2-Cl-5-(trifluoromethyl)phenyl]-urea]", "values": [{"measurement": "effect on the α4β2δ receptor", "setting": "[1]", "result": "inhibited"}, {"measurement": "PA of response to GABA+NS-1738", "setting": "[2]; 0.5 μM GABA+20 μM NS-1738", "result": "0.153±0.043"}, {"measurement": "observed PA in the presence of R(+)-etomidate+α7-PAM", "setting": "[2]; 50 μM α7-PAM, R(+)-etomidate", "result": "0.068±0.022"}, {"measurement": "predicted PA for R(+)-etomidate+α7-PAM, distinct site model", "setting": "[2]; 50 μM α7-PAM, R(+)-etomidate", "result": "0.253±0.055"}, {"measurement": "predicted PA for R(+)-etomidate+α7-PAM, same site model", "setting": "[2]; 50 μM α7-PAM, R(+)-etomidate", "result": "0.007±0.002"}, {"measurement": "PA of response to low GABA+NS-1738", "setting": "[2]; 0.1-0.5 μM GABA+10 μM NS-1738, 5 oocytes", "result": "0.084±0.028"}, {"measurement": "Potentiation (% of control), α1(L232C)β2γ2L", "setting": "[3]", "result": "357 ± 55% of control"}, {"measurement": "Potentiation (% of control), α1(M236C)β2γ2L", "setting": "[4]", "result": "181 ± 15% % of control"}, {"measurement": "magnitude of potentiation in binary αβ vs ternary αβγ receptors", "setting": "[5]", "result": "similar"}, {"measurement": "Potentiation (% of control), α1β2γ2L(L246C)", "setting": "[6]", "result": "262 ± 25% of control"}, {"measurement": "steady-state response to saturating GABA in presence of α7-PAM (% of control)", "setting": "[7]", "result": "44±8 % of control"}, {"measurement": "Potentiation (% of control), α1(A291W)β2γ2L", "setting": "[8]", "result": "199 ± 22% % of control"}, {"measurement": "decrease in GABA Ki between 0 (control) and 100 μM α7-PAM", "setting": "[9]; 100 μM α7-PAM", "result": 25, "unit": "fold"}, {"measurement": "direct effect on fluorescence from α1β3γ2L-bound Gzn-OG (orthosteric site)", "setting": "[9]; 3-100 μM α7-PAM, no GABA", "result": "do not modify fluorescence"}, {"measurement": "Potentiation (% of control), α1β2γ2L(S280C)", "setting": "[10]", "result": "344 ± 60% of control"}, {"measurement": "Potentiation (% of control), α1(Q241L)β2γ2L", "setting": "[11]", "result": "491 ± 45% of control"}, {"measurement": "Potentiation (% of control), α1β2(M286W)γ2L", "setting": "[12]", "result": "613 ±91% % of control"}, {"measurement": "Potentiation (% of control), α1β3γ2L", "setting": "[13]", "result": "301 ± 12% of control"}, {"measurement": "Potentiation (% of control), α1β3(L231C)γ2L", "setting": "[14]", "result": "217 ± 36% of control"}, {"measurement": "effect on the heteromeric α4β2 nicotinic receptor", "setting": "[15]", "result": "inhibit"}, {"measurement": "Potentiation (% of control), α1β2γ2L(I242C)", "setting": "[16]", "result": "376 ±35% of control"}, {"measurement": "potentiation of the response to low GABA (% of control)", "setting": "[17]; 50 μM α7-PAM, 2-5 μM GABA (PA<0.10), 100% = no effect, mean±SEM", "result": "383±38 % of control"}, {"measurement": "free energy change (ΔG) towards stabilizing the active state", "setting": "[17]; co-agonist concerted transition model", "result": -1.29, "unit": "kcal/mol"}, {"measurement": "Potentiation (% of control), α1β2(N265M)γ2L", "setting": "[18]", "result": "426 ± 61% of control"}, {"measurement": "potentiation of currents elicited by propofol (% of control)", "setting": "[19]; 50 μM α7-PAM, 10 μM propofol", "result": "145±11 % of control"}, {"measurement": "potentiation of the response to phenobarbital (% of control)", "setting": "[19]; 50 μM α7-PAM, 1 mM phenobarbital, n=5", "result": "431±52 % of control"}, {"measurement": "potentiation of the peak response to R(+)-etomidate (% of control)", "setting": "[19]; 50 μM α7-PAM, 2-4 μM R(+)-etomidate", "result": "125±8 % of control"}, {"measurement": "direct activation: response as % of the peak response to 1 mM GABA+50 μM propofol", "setting": "[20]", "result": "0.86±0.51", "unit": "%"}, {"measurement": "Potentiation (% of control), α1β3(M227C)γ2L", "setting": "[21]", "result": "322 ± 40% of control"}, {"measurement": "effect on the heteromeric α3β4 nicotinic receptor", "setting": "[22]", "result": "inhibit"}]}
{"compound": "CC(C)c1cccc(C(C)C)c1O", "note": "[propofol]", "values": [{"measurement": "PA of currents elicited by propofol alone", "setting": "[19]; 10 μM propofol", "result": "0.06-0.07"}]}
{"compound": "NCCCC(=O)O", "note": "[GABA, γ-aminobutyric acid]", "values": [{"measurement": "PA of response to GABA alone", "setting": "[2]; 0.5 μM GABA, n=5", "result": "0.039±0.013"}, {"measurement": "PA of response to GABA alone", "setting": "[17]; 2-5 μM GABA (EC6-7)", "result": "0.05-0.06"}]}
